ChEMBL document CHEMBL1153490, “Spiroadamantyl 1,2,4-trioxolane, 1,2,4-trioxane, and 1,2,4-trioxepane pairs: relationship between peroxide bond iron(II) reactivity, heme alkylation efficiency, and antimalarial activity” (Bioorg Med Chem Lett, 2009)
Converted amounts (≈) assume the structure as drawn.

How the values were obtained:
Plasmodium falciparum = test: Antimalarial activity against chloroquine-resistant Plasmodium falciparum K1 […]; assay type: functional, organism-based
Plasmodium berghei = test: Antimalarial activity as reduced parasitaemia after 3 days against Plasmodium berghei infected NMRI mice (Mus musculus) at 100 mg/kg peroral dose; assay type: functional; design: scale not given: the % may be the effect or the level left; conditions: route oral
In short: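 Groups of three P. berghei-infected NMRI mice were dosed orally one day post-infection at 100 mg/kg. Compounds were dissolved or suspended in 3% ethanol and 7% Tween 80.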

[1] = Induction of heme alkylation measured within 30 seconds by visible spectrophotometry; design: concentration or dose not given beside the values
[2] = test system: Plasmodium falciparum (NF54); test: Antimalarial activity against chloroquine-sensitive Plasmodium falciparum NF54

c1ccc([C@@H]2OOC3(O2)C2CC4CC(C2)CC3C4)cc1 (stereo not given in full)
IC50 (Plasmodium falciparum): 0.4 µg/mL (≈ 1.47 µM) | Activity (Plasmodium berghei): 25% | Activity [1]: 50% | IC50 [2]: > 1 µg/mL

C[C@@]1(c2ccccc2)OOC2(O1)C1CC3CC(C1)CC2C3 (stereo not given in full)
IC50 (Plasmodium falciparum): 0.0029 µg/mL (≈ 0.0101 µM) | Activity (Plasmodium berghei): 99% | Activity [1]: 67% | IC50 [2]: 0.0034 µg/mL (≈ 0.0119 µM)

C1CC[C@]2(CC1)CCO[C@]1(OO2)C2CC3CC(C2)CC1C3
Activity (Plasmodium berghei): 0% | Activity [1]: 25% | IC50 [2]: > 1 µg/mL

c1ccc([C@H]2CCOC3(OO2)C2CC4CC(C2)CC3C4)cc1 (stereo not given in full)
Activity [1]: 1% | IC50 [2]: > 1 µg/mL

CC(C)(N)CNC(=O)C[C@H]1CC[C@]2(CC1)OO[C@]1(O2)C2CC3CC(C2)CC1C3
Activity [1]: 83%

C[C@]1(c2ccccc2)COC2(OO1)C1CC3CC(C1)CC2C3 (stereo not given in full)
IC50 (Plasmodium falciparum): 0.019 µg/mL (≈ 0.0632 µM) | Activity (Plasmodium berghei): 0% | IC50 [2]: 0.022 µg/mL (≈ 0.0732 µM)

C[C@@H]1CC[C@H]2[C@@H](C)C(=O)O[C@@H]3O[C@@]4(C)CC[C@@H]1[C@]32OO4 [ARTEMISININ]
Activity (Plasmodium berghei): 98% | IC50 [2]: 0.0028 µg/mL (≈ 0.00992 µM)

C1CCC2(CC1)COC1(OO2)C2CC3CC(C2)CC1C3 (stereo not given)
IC50 (Plasmodium falciparum): 0.054 µg/mL (≈ 0.194 µM) | Activity (Plasmodium berghei): 0% | Activity [1]: 45% | IC50 [2]: 0.044 µg/mL (≈ 0.158 µM)

c1ccc([C@H]2COC3(OO2)C2CC4CC(C2)CC3C4)cc1 (stereo not given in full)
IC50 (Plasmodium falciparum): 0.0091 µg/mL (≈ 0.0318 µM) | Activity (Plasmodium berghei): 96% | Activity [1]: 55% | IC50 [2]: 0.019 µg/mL (≈ 0.0663 µM)

C1CCC2(CC1)OOC1(O2)C2CC3CC(C2)CC1C3 (stereo not given)
Activity (Plasmodium berghei): >99.99% | Activity [1]: 86% | IC50 [2]: 0.0014 µg/mL (≈ 0.0053 µM)
